Each structure is given as a SMILES string. The source made the active and inactive calls. No cut-off for these calls is given here. Some results are limits rather than exact numbers.

Chain of Metabotropic glutamate receptor 5 (Homo sapiens, UniProt P41594) (P41594 whole entry): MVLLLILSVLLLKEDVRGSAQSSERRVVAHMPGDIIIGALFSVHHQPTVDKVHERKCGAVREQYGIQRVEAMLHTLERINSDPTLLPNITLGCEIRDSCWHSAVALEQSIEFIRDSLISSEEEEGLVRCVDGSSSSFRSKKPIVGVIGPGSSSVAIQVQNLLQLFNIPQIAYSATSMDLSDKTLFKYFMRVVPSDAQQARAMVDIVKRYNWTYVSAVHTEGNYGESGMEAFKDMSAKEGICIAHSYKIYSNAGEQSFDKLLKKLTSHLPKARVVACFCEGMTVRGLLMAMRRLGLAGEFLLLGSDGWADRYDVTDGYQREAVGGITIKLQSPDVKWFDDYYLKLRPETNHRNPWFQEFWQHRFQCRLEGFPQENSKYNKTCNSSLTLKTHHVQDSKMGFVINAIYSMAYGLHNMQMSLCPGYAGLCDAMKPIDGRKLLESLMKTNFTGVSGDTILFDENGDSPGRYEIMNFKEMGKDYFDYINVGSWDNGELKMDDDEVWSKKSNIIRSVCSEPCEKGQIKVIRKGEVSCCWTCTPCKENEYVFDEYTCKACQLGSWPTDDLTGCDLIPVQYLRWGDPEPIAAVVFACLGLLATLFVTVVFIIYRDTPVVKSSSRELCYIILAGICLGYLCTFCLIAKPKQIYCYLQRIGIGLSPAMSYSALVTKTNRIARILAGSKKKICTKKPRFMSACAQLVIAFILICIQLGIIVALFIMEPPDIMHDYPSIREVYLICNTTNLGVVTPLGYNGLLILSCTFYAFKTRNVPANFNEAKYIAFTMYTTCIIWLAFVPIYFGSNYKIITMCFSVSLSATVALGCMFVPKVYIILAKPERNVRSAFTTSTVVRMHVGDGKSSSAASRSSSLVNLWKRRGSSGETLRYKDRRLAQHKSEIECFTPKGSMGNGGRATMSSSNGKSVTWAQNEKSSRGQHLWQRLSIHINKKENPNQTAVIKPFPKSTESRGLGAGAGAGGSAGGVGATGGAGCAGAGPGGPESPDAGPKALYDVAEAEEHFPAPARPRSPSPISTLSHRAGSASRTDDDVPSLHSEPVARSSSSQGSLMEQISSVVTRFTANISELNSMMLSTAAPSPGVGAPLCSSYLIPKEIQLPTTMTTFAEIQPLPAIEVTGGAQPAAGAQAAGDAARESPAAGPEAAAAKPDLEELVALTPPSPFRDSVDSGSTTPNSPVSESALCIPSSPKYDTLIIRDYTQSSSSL
Chain of Metabotropic glutamate receptor 5 (Rattus norvegicus, UniProt P31424) (P31424 whole entry): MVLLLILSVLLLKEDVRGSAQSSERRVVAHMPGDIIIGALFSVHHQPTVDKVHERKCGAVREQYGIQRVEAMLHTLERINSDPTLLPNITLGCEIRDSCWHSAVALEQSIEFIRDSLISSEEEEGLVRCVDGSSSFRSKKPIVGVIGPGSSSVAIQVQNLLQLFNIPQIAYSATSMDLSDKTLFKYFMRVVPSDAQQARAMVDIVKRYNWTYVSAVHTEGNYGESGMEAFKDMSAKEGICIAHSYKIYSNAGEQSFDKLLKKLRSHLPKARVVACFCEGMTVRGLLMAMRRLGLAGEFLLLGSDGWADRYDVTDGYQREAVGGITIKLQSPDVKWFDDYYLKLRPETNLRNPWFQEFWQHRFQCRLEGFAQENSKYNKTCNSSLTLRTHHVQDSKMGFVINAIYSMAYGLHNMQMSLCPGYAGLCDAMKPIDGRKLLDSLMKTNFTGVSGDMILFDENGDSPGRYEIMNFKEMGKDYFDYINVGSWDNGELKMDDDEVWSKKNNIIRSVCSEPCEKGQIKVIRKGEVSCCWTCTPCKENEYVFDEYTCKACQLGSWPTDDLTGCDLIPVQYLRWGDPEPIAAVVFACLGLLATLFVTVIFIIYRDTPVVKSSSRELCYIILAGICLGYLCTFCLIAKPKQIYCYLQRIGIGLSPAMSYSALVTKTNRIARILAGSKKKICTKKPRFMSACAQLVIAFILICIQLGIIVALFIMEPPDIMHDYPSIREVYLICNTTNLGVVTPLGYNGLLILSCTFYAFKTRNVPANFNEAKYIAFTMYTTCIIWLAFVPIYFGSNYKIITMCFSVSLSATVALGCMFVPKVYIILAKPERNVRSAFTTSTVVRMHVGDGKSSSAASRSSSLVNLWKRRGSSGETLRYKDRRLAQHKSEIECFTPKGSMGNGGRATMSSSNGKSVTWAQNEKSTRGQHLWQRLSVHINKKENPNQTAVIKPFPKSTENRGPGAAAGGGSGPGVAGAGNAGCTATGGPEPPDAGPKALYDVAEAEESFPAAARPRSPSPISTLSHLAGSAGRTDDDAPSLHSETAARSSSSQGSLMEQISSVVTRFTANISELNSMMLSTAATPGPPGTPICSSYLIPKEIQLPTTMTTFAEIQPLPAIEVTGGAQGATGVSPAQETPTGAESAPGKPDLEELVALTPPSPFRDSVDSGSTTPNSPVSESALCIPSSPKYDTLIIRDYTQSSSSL

The first test has as its target Metabotropic glutamate receptor 5 (Rattus norvegicus, UniProt P31424). The test can be described thus: Displacement of [3H]MPEP from mGluR5 in rat brain membranes. The format is cell membranes.
In general, Ki refers to the equilibrium dissociation constant of an inhibitor or competing ligand from its target. Lower therefore signals a stronger hold on the target. Consider `Cc1nc(C#Cc2cccc(C#N)c2)cs1`, for which the affinity corresponds to a Ki of 0.25 nM. That is a sub-nanomolar value.

`C=Cc1cncc(C#Cc2csc(C)n2)c1` returned an inhibition constant (Ki) of 0.71 nM.

A further test has as its target Metabotropic glutamate receptor 5 (Homo sapiens, UniProt P41594). The test can be described thus: Displacement of [3H]MPEP from cloned human mGluR5 transfected in HEK293-T cells. The format is cell-based. The method, boiled down:
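HEK293-T cells transiently transfected with cloned mGluR5 cDNA. Binding used 3.0 nM [3H]-MPEP with varying unlabeled ligand in 50 mM Tris-Cl, 0.9% NaCl, pH 7.4, incubated 90 min at 20 °C. Membranes were harvested on PEI-pretreated GF/C filters and counted by scintillation to obtain Ki.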
Background: In a radioligand displacement assay an active substance lowers the binding of a labelled ligand.
For the compound `Cc1nc(C#Cc2cccc(C#N)c2)cs1`, the Ki is 0.37 nM. This counts as sub-nanomolar.

`C=Cc1cncc(C#Cc2csc(C)n2)c1` displayed an inhibition constant (Ki) of 1 nM.

The target of another test is Metabotropic glutamate receptor 5 (Rattus norvegicus) (UniProt P31424). The test can be described thus: Activity in agonist-induced phosphoinositide hydrolysis in CHO cells expressing mGluR5a.
Chain of Metabotropic glutamate receptor 5 (Rattus norvegicus) (P31424 whole entry, looked up): as the sequence (P31424 whole entry) above
The IC50 is the concentration needed to halve the response being measured. The compound `Cc1nc(C#Cc2ccc(F)nc2)cs1` came in with an IC50 of 833 nM.

For the compound `CCc1sc(C)nc1C#Cc1cccnc1`, the IC50 worked out at 1240 nM. This IC50 and that of the compound before are within 1.5-fold of each other.

`OCC#Cc1nc(C#Cc2cccc(F)c2)cs1` registered an IC50 of over 10000 nM.

Compound `COc1ccc(C#Cc2csc(C)n2)cn1` yielded an IC50 of 426 nM.

`Cc1nc(C#Cc2ccc3[nH]ccc3c2)cs1` came in with an IC50 of over 10000 nM.

`Cc1nc(C#Cc2ccc(F)cc2)cs1` had an IC50 of 2970 nM.

As to `COc1ccc(-c2cncc(C#Cc3csc(C)n3)c2)cc1`, the IC50 was 225 nM.

For the compound `Cc1nc(C#Cc2ccc(-c3ccc(F)cc3)nc2)cs1`, the IC50 came to 10.2 nM.

With `Cc1nc(C#Cc2ccsc2)cs1`, the concentration for half-maximal inhibition (IC50) is 337 nM.

Consider `C#Cc1nc(C#Cc2cccc(F)c2)cs1`, for which the concentration for half-maximal inhibition (IC50) was found to be 2920 nM.

`Cc1nc(C#Cc2cncnc2)cs1` gave an IC50 of 946 nM.

Consider `Nc1nc(C#Cc2cccnc2)cs1`, for which the IC50 worked out at 789 nM.

Turning to `Cc1nc(C#Cc2cc(F)cc(F)c2)cs1`, the 50% inhibitory concentration (IC50) stood at 25.3 nM.

The compound `CC(=O)Nc1nc(C#Cc2cccnc2)cs1` yielded an IC50 of 1920 nM.

`Cc1nc(C#Cc2cccnc2)co1`: the 50% inhibitory concentration (IC50) was over 10000 nM.

`Cc1nc(C#Cc2ccc(F)cn2)cs1` came in with an IC50 of 1090 nM.

For `Cc1nc(C(=O)Nc2cccnc2)cs1`, the IC50 is over 10000 nM.

As to `C#Cc1cncc(C#Cc2csc(C)n2)c1`, the half-maximal inhibitory concentration (IC50) came to 19.2 nM.

Take `Cc1nc(C#Cc2cnc3ccccc3c2)cs1`: the IC50 is over 10000 nM.

`Fc1cccc(C#Cc2csc(Br)n2)c1`: the IC50 was 526 nM. This counts as sub-micromolar.

For the compound `Cc1nc(C#Cc2cccnc2OS(C)(=O)=O)cs1`, the IC50 is over 10000 nM.

Compound `COc1ccccc1C#Cc1csc(C)n1` returned an IC50 of 36.3 nM.

As to `C=Cc1ccc(C#Cc2csc(C)n2)cn1`, the IC50 is over 10000 nM.

`Cc1nc(C#Cc2ccc(OS(C)(=O)=O)nc2)cs1` yielded an IC50 of 2340 nM.

In turn, `Cc1nc(/C=C/c2cccnc2)cs1` returned a concentration for half-maximal inhibition (IC50) of 3090 nM.

Compound `C#Cc1ccc(C#Cc2csc(C)n2)cn1` had an IC50 of 2950 nM.

In turn, `Cc1nc(C#Cc2cnccn2)cs1` registered an IC50 of 1830 nM.

As for `COc1ncccc1C#Cc1csc(C)n1`, the IC50 was 228 nM.

The compound `CC(=O)Nc1cccc(C#Cc2csc(C)n2)c1` returned an IC50 of 2020 nM.

Turning to `Cc1nc(C#Cc2cccc(C(N)=O)c2)cs1`, the IC50 stood at 1000 nM. This IC50 is about 2-fold lower than that of the compound before.

`C#Cc1ncccc1C#Cc1csc(C)n1` had an IC50 of 192 nM. This IC50 is about 5.2-fold lower than that of the compound before.

`Cc1nc(C#Cc2ccc(Cl)nc2)cs1` yielded an IC50 of over 10000 nM.

In turn, `C(#Cc1csc(NCc2ccccc2)n1)c1cccnc1` displayed an IC50 of over 10000 nM.

As for `Cc1nc(C#Cc2cccc(F)c2)cs1`, the half-maximal inhibitory concentration (IC50) is 23 nM.

On to `Cc1nc(C#Cc2cccs2)cs1`, for which the half-inhibitory concentration (IC50) came to 475 nM.

The compound `Cc1nc(C#Cc2cccc(O)c2)cs1` gave an IC50 of 654 nM.

In the case of `Cc1nc(C#Cc2cccc(C(F)(F)F)c2)cs1`, the IC50 is 413 nM.

The compound `COc1cccc(C#Cc2csc(C)n2)c1` came in with an IC50 of 49 nM.

`Cc1nc(C#Cc2cccnc2)c(C)s1` registered a half-maximal inhibitory concentration (IC50) of 698 nM.

Regarding `Cc1nc(C#Cc2cccc(Cl)c2)cs1`, the IC50 stood at 129 nM.

In the case of `Fc1cccc(C#Cc2csc(-c3cc(F)cc(F)c3)n2)c1`, the IC50 is over 10000 nM.

Consider `Cc1nc(C#Cc2cccc(C#N)c2)cs1`, for which the IC50 amounted to 0.94 nM.

In turn, `Cc1nc(C#Cc2cncc(Br)c2)cs1` returned a 50% inhibitory concentration (IC50) of 60 nM.

Take `Cc1nc(C#Cc2cccnc2Cl)cs1`: the IC50 was found to be 45.5 nM.

The compound `Cc1nc(C#Cc2cccnc2)c(-c2ccccc2)s1` had a half-maximal inhibitory concentration (IC50) of over 10000 nM.

`Cc1nc(C#Cc2cccc(F)c2)co1` gave an IC50 of over 10000 nM.

`Cc1nc(C#Cc2cncc(-c3ccc(F)cc3)c2)cs1` showed an IC50 of 162 nM.

Regarding `Cc1nc(C(=O)Nc2cccc(F)c2)cs1`, the IC50 was over 10000 nM.

Compound `Cc1nc(C#Cc2ccc3nccnc3c2)cs1` gave an IC50 of over 10000 nM.

`O=C(Nc1nc(C#Cc2cccnc2)cs1)Nc1ccc(F)cc1F`: the IC50 was over 10000 nM.

Turning to `C=Cc1cncc(C#Cc2csc(C)n2)c1`, the IC50 was 2.01 nM.

In turn, `Cc1nc(C#Cc2cccc(OC(F)(F)F)c2)cs1` gave a half-inhibitory concentration (IC50) of 266 nM.

`Cc1nc(C#Cc2ccccc2F)cs1` returned an IC50 of 140 nM.

Compound `Nc1nc(C#Cc2cccc(F)c2)cs1` displayed an IC50 of 78.6 nM. This IC50 lies about 1.8-fold lower than the previous one.

Take `Cc1nc(C#Cc2cncc(C#CCO)c2)cs1`: the 50% inhibitory concentration (IC50) stood at 68.6 nM. The IC50 values of the last two compounds are within 1.5-fold of each other.

In turn, `COC(=O)Nc1nc(C#Cc2cccnc2)cs1` had an IC50 of over 10000 nM.

For the next test, the species on record is Rattus norvegicus. As to the kind of experiment: Ability to prevent reinstatement of cocaine-seeking behavior by environmental stimuli associated with cocaine availability in Wistar rat. The format is functional, organism-based. In outline: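 Adult male Wistar rats with jugular catheters trained to self-administer cocaine (0.25 mg/kg/infusion) under FR4 in daily 2 h sessions. Extinction continued until active-lever responding fell below 20% of baseline for 3 consecutive days. Cue-induced reinstatement was then tested 30 min after i.p. pretreatment with 5 or 10 mg/kg or vehicle (5% emulphor in saline). Active-lever responses were analysed by one-way ANOVA with Tukey tests.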
For the compound `Cc1nc(C#Cc2cccnc2)cs1`, the result was Active.

The values are drawn from ChEMBL document CHEMBL1149388, “Synthesis and structure-activity relationships of 3-[(2-methyl-1,3-thiazol-4-yl)ethynyl]pyridine analogues as potent, noncompetitive metabotropic glutamate receptor subtype 5 antagonists; search for cocaine medications” (J Med Chem, 2006).
